Results pooled from the literature.
Compare with care: the assays were run in different laboratories.
NPSR1: Neuropeptide S receptor (NPSR1, Homo sapiens, UniProt Q6W5P4)
SLC6A2: Sodium-dependent noradrenaline transporter (SLC6A2, Homo sapiens, UniProt P23975)
MC4R: Melanocortin receptor 4 (MC4R, Homo sapiens, UniProt P32245)
NQO2: Ribosyldihydronicotinamide dehydrogenase [quinone] (NQO2, Homo sapiens, UniProt P16083)
CHRM5: Muscarinic acetylcholine receptor M5 (CHRM5, Homo sapiens, UniProt P08912)

COc1cccc(C2c3c(ncn(-c4cccc(Cl)c4)c3=N)Oc3ccc4ccccc4c32)c1 (centres unmarked) — IC50 (NPSR1; cAMP; antagonist; TR-FRET): 15.4 µM
CCCOC(=O)[C@@]12C[C@@H]1[C@@H](n1cnc3c(NC)nc(C#Cc4ccc(Cl)s4)nc31)[C@H](O)[C@@H]2O — Ki (SLC6A2; ligand displacement; radioligand; cell membranes): > 10 µM
Cc1cnc(-c2ccc(-c3ccc(NC(=O)Nc4c(F)cc(F)cc4F)cc3F)c3c2C(=O)NC3)[nH]1 — Kd (Dual specificity mitogen-activated protein kinase kinase 5 (MAP2K5, Homo sapiens, UniProt Q13163); binding; competition with immobilised ligand): 0.0008 µM
CCCC[C@H](NC(=O)[C@H](CO)NC(=O)[C@H](Cc1ccc(O)cc1)NC(=O)[C@H](CO)NC(C)=O)C(=O)N[C@@H](CCC(=O)O)C(=O)N[C@@H](Cc1c[nH]cn1)C(=O)N[C@@H](C)C(=O)N[C@@H](CCCNC(=N)N)C(=O)N[C@@H](Cc1c[nH]c2ccccc12)C(=O)NCC(=O)N[C@@H](CCCCN)C(=O)N1CCC[C@H]1C(=O)N[C@H](C(=O)NCC(=O)N[C@@H](CCCCN)C(=O)N[C@@H](CCCCN)C(=O)N[C@@H](CCCNC(=N)N)C(N)=O)C(C)C — Ki (MC4R; ligand displacement in cells; radioligand): > 1 µM
NC(=O)N1c2ccccc2C=Cc2ccccc21 — Ki (NQO2; enzyme activity; inhibitor): > 500 µM
COc1cccc(C2c3c(ncn(-c4ccc(NC(C)=O)cc4)c3=N)Oc3ccc4ccccc4c32)c1 (centres unmarked) — IC50 (NPSR1; cAMP; antagonist; TR-FRET): 19.4 µM
CNC(=O)[C@@]12C[C@@H]1[C@@H](n1cnc3c(NC4CC4c4ccccc4)nc(C#Cc4ccccc4)nc31)[C@H](O)[C@@H]2O (mixture of isomers) — Ki (SLC6A2; ligand displacement; radioligand): 2.31 µM
CC[C@@H]1SC2(CCN(C)CC2)NC1=O — EC50 (CHRM5; calcium signal; agonist): 1.08 µM
CCOC(=O)c1ccc(-n2cnc3c(c2=N)C(c2cccc(OC)c2)c2c(ccc4ccccc24)O3)cc1 (centres unmarked) — IC50 (NPSR1; cAMP; antagonist; TR-FRET): 15.4 µM
COc1ccc(-c2nsc(NC(=O)[C@@H]3C[C@H]3C)c2C)cc1 — EC50 (Metabotropic glutamate receptor 3 (GRM3, Homo sapiens, UniProt Q14832); calcium signal; agonist): > 25 µM
CN1CCN(C2=Nc3cc(Cl)ccc3Nc3ccccc32)CC1 — Ki (NQO2; enzyme activity; inhibitor): 746 µM
CCCCN1CCC(COC(=O)c2ccc(N)c(OCF)c2)CC1 — Ki (CHRM5; cell-free assay; radioligand): > 10 µM
Nc1ncnc2c1ncn2[C@@H]1O[C@H](COP(=O)(O)OP(=O)(O)OP(=O)(O)OP(=O)(O)OP(=O)(O)OC[C@H]2O[C@@H](n3cnc4c(N)ncnc43)[C@H](O)[C@@H]2O)[C@@H](O)[C@H]1O — Kd (adk (Escherichia coli, UniProt P69441); binding; ITC): 0.354 µM
N=c1c2c(ncn1-c1ccccc1)Oc1ccc3ccccc3c1C2c1ccccc1 (centres unmarked) — IC50 (NPSR1; calcium signal; antagonist): 0.69 µM
CCOC(=O)c1ccccc1 — Kd (Or67a (Drosophila melanogaster, UniProt Q9VT08); binding; MST): ~0.5 µM
CCN(CC)CCCC(C)Nc1cnc(C(=O)Nc2ccc(Cl)c3cccnc23)cn1 (centres unmarked) — Ki (CHRM5; cell-free assay; radioligand): 0.219 µM
Clc1ccc2c(c1)N(CCCN1CCN(CCCc3ccccc3)CC1)c1ccccc1S2 — Ki (Trypanothione reductase (TPR, Trypanosoma cruzi, UniProt P28593); enzyme activity; inhibitor; absorbance): 0.331 µM
Nc1ncnc2c1ncn2[C@@H]1O[C@H](COP(=O)(O)OP(=O)(O)OP(=O)(O)O)[C@@H](O)[C@H]1O — Kd (dnaA (Escherichia coli, UniProt P03004); binding): 0.04 µM
O=C(O)Cc1ccccc1Nc1c(Cl)cccc1Cl — Ki (NQO2; enzyme activity; inhibitor): > 1000 µM
COc1cccc(C2c3c(ncn(-c4ccccc4Cl)c3=N)Oc3ccc4ccccc4c32)c1 (centres unmarked) — IC50 (NPSR1; cAMP; antagonist; TR-FRET): 12.2 µM
CC(C)[C@@H](CC[C@@H](C)[C@H]1CC[C@H]2[C@@H]3[C@H](O)C[C@H]4C[C@@H](NCCCNCCCCNCCCN)CC[C@]4(C)[C@H]3CC[C@]12C)OS(=O)(=O)O — Ki (Tyrosine-protein phosphatase non-receptor type 12 (PTPN12, Homo sapiens, UniProt Q05209); enzyme activity; inhibitor): 40 µM
CC[C@H](C)[C@H](NC(=O)CN)C(=O)N[C@H](C(=O)N[C@@H](CC(N)=O)C(=O)N[C@H](C(=O)N[C@@H](CC(C)C)C(=O)N[C@@H](CCC(N)=O)C(=O)N[C@@H](CCCCN)C(=O)N[C@@H](Cc1ccc(O)cc1)C(=O)N[C@@H](Cc1ccc(O)cc1)C(=O)N[C@@H](CO)C(=O)N[C@@H](CCCNC(=N)N)C(=O)N[C@H](C(=O)N[C@@H](CCCNC(=N)N)C(=O)NCC(=O)NCC(=O)N[C@@H](CCCNC(=N)N)C(=O)N[C@@H](CO)C(=O)N[C@@H](C)C(=O)N[C@H](C(=O)N[C@@H](CC(C)C)C(=O)N[C@@H](CO)C(=O)N[C@H]1CSSC[C@@H](C(=O)N[C@@H](CCCNC(=N)N)C(=O)N[C@@H](CCCNC(=N)N)C(=O)N[C@@H](CCCCN)C(=O)N[C@@H](CCCCN)C(N)=O)NC(=O)[C@H](CO)NC(=O)[C@H](CCCCN)NC(=O)[C@H](CCCNC(=N)N)NC(=O)CNC(=O)[C@H](CCCNC(=N)N)NC(=O)[C@H]([C@@H](C)O)NC(=O)[C@H](CO)NC(=O)[C@H](CO)NC(=O)[C@H](CCCCN)NC(=O)CNC(=O)[C@H]([C@@H](C)CC)NC(=O)[C@H](CCC(N)=O)NC(=O)[C@H](CCC(=O)O)NC(=O)[C@H](CCC(=O)O)NC(=O)[C@H](CCCCN)NC(=O)[C@@H]2CCCN2C(=O)[C@H](CC(C)C)NC1=O)C(C)C)C(C)C)[C@@H](C)O)[C@@H](C)CC — Ki (MC4R; ligand displacement in cells): 0.292 µM
COc1cccc(C2c3c(ncn(-c4ccc(C#N)cc4)c3=N)Oc3ccc4ccccc4c32)c1 (centres unmarked) — IC50 (NPSR1; cAMP; antagonist; TR-FRET): 5.52 µM
CCOC(=O)[C@@]12C[C@@H]1[C@@H](n1ccc3c(NCCc4ccccc4)nc(C#Cc4ccccc4)nc31)[C@H](O)[C@@H]2O — Ki (SLC6A2; ligand displacement; radioligand): 2.82 µM
COc1cccc(C2c3c(ncn(-c4cccc(C)c4)c3=N)Oc3ccc4ccccc4c32)c1 (centres unmarked) — IC50 (NPSR1; cAMP; antagonist; TR-FRET): 12.2 µM
Cc1c(S(=O)(=O)O)oc2c1C(=O)C(=O)c1c-2ccc2c1CCCC2(C)C — Ki (Cholinesterase (BCHE, Homo sapiens, UniProt P06276); enzyme activity; inhibitor): > 100 µM
